Hits are enriched below; roughly 3.5% of the tested compounds scored in any of these assays.
MrgX1 antagonist – human MrgX1 receptor antagonism, primary screen | Q96LB2 | AID 588676 | 1.3% of 310,000 active | B-score at 10 µM | MRGX1-HEK293 calcium flux, Fluo-4, BAM8-22 antagonism; stronger effect = lower value;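 active = calcium-response B-score plate-corrected more than 3 library SD below zero, starting fluorescence within 5 deviations, no agonist response on first addition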;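 also: peak minus trough fluorescence over baseline after final BAM8-22 challenge near maximal dose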
MrgX1 ag – activates human MrgX1 receptor signaling. AID 588627. MrgX1-HEK293 cells, Fluo-4 calcium fluorescence, agonist mode; stronger effect = higher value. Q96LB2. 0.44% of 310,000 active. B-score at 10 µM;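 active = calcium response B-score plate-corrected fluorescence ratio at least 3 library SD, with starting fluorescence B-score inside 5 SD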
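Test system: HEK293 cells stably expressing human MrgX1 receptor; amount: 15,000 cells per well; doses: compound delivered in addition one of three; times: overnight plating before 1 h dye loading; detection: Fluo-4 NW calcium-flux fluorescence, kinetic read; read-out basis: B-scored fluorescence response ratio; controls: positive and negative controls per plate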
MrgX1 PAM – human MrgX1 positive allosteric modulation, primary screen. Q96LB2. MrgX1-HEK293, Fluo-4 calcium flux, FDSS; stronger effect = higher value. B-score at 10 µM. 0.63% of 310,000 active;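 active = plate-corrected calcium response at least 3 library SD above typical, normal starting fluorescence, not activating the receptor alone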;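 also: compound read alongside a low EC10 to EC30 dose of BAM8-22 agonist; peak minus trough fluorescence over baseline measured at the second addition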
RGS4 pot – potentiators or activators of RGS4 | 0.92% of 310,000 active | B-score at 10 µM | HEK293 M3R/inducible RGS4, carbachol calcium flux Fluo4; stronger effect = lower value;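 active = B-score of the integrated calcium signal more than 4 SD below the library mean, with starting fluorescence not abnormally high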;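 also: negative B-score means reduced calcium response which marks RGS4 activation or potentiation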
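System – HEK293 FlpIn-TREx cells, stable M3R, doxycycline-inducible RGS4 · Reagent – ECmax carbachol challenge · Times – compound preincubation 20 min at room temperature before agonist · Technique – Fluo4 fluorescence kinetic imaging of calcium · Measure – B score of integrated Fluo4 ratio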
RGS4 block – human RGS4 inhibition | 0.45% of 310,000 active | P49798 | HEK293 M3R/RGS4 inducible, Fluo-4 calcium flux; stronger effect = higher value; triggered by carbachol at its EC20 | B-score at 10 µM;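 active = B-score, a plate-corrected calcium signal, over three deviations above library mean, with baseline fluorescence within five deviations of library mean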;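 also: RGS4 expression induced by doxycycline in cells with stable M3 receptor; B-score is computed from the integrated fluorescence ratio over baseline after carbachol; higher B-score means a larger calcium signal and so more RGS4 inhibition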
Target sequence (P49798 whole entry, looked up): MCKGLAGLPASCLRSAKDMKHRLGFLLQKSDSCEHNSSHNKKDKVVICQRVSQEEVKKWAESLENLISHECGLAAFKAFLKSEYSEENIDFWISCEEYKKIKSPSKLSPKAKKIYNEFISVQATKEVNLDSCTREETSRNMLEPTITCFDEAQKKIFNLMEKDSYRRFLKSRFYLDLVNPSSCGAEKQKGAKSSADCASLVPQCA
RGS4 block valid – RGS4 inhibitor validation | calcium response, % at 10 µM | 65% of 1,700 active | HEK293 M3R/RGS4, carbachol calcium Fluo-4 fluorescence; carbachol added at its EC20; 0 = buffer wells, 100 = carbachol control | shares compounds with RGS4 block;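 active = duplicate-averaged calcium response above the buffer-only control mean plus 5 SD of those controls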;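 also: integrated fluorescence ratio F max minus min over baseline F0; higher response in RGS4-induced cells means RGS4 inhibition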
M3R Ca ctr – counter-screen for RGS4 inhibitors: effect in non-induced cells. shares compounds with RGS4 block. HEK293 M3R non-induced, carbachol calcium Fluo-4; submaximal (EC20) carbachol stimulus; buffer wells 0%, carbachol control wells 100%. activity (percent), % at 10 µM. 20% of 1,900 active; call rule not given here;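 also: RGS4 induction absent so cells express M3R without RGS4; higher means more calcium signal and flags a non-specific hit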
RGS4 inh ctr2 – signal in non-induced cells without carbachol, RGS4 inhibitor counter-screen | AID 493001 | HEK293 M3R/RGS4 non-induced, Fluo-4 calcium, no carbachol; normalised: buffer wells 0%, carbachol wells 100% | 22% of 1,900 active | shares compounds with RGS4 block | calcium response (agonist-mode artifact), % at 10 µM;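 active = duplicate-averaged calcium rise in uninduced cells above buffer wells' mean plus 5 SD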
Starred values were filed as active, the others as inactive; i = inactive; · = no result shown.

SMILES | MrgX1 antagonist | MrgX1 ag | MrgX1 PAM | RGS4 pot | RGS4 block | RGS4 block valid | M3R Ca ctr | RGS4 inh ctr2
Cc1ncc(CO)c(/C=N/NC(=O)c2cc3c(s2)CCCC3)c1O | i | i | i | i | 7.2* | 102%* | 78%* | 35%*
COc1ccc(-c2c(-c3ccc(O)cc3O)n[nH]c2C(F)(F)F)cc1 | i | i | i | i | 10* | 35%* | 35%* | 20%*
CCc1sc(C(C2C(=O)CC(C)(C)CC2=O)C2C(=O)CC(C)(C)CC2=O)cc1[N+](=O)[O-] | i | 52* | i | i | 30* | 30%* | i | 121%*
Oc1ccc(Cl)cc1C=NCCc1ccccc1 | i | i | i | i | 5* | 22%* | 35%* | 11%*
C=CCNC(=S)/C(=C(/[O-])c1ccccc1Br)[n+]1ccccc1 | i | i | i | i | i | · | · | ·
COc1ccc(-c2cn(CCO)c(-c3ccncc3)n2)cc1 | i | i | i | · | · | · | · | ·
N=C1/C(=C/c2cccn2Cc2ccc(Cl)cc2)C(=O)N=C2SC=CN12 | i | i | i | i | 8.4* | 5.0%* | i | i
Cc1ccccc1Nc1cc2ccccc2c(=O)[nH]1 | i | i | i | i | i | · | · | ·
CN(C)S(=O)(=O)c1ccc(-c2csc(N/N=C/c3ccc(O)cc3)n2)cc1 | i | i | i | i | i | · | · | ·
COc1ccc(Cl)cc1NC(=O)CN(C)C(=O)c1cc2ccccc2cc1O | i | i | i | i | i | · | · | ·
Cc1cccc(Nc2nc(N)nc(CSc3nccc(C)n3)n2)c1 | i | i | i | i | i | · | · | ·
CC(=O)c1cccc(NC(=O)C2CCCCC2)c1 | i | i | i | i | i | · | · | ·
S=c1[nH]nc(-c2ccncc2)n1/N=C/C=C/c1ccco1 | i | i | i | i | i | · | · | ·
O=C1[C@H]2[C@@H](C(=O)N1c1cc(Cl)cc(Cl)c1)[C@]1(C(=O)Nc3ccccc31)N1CCC[C@@H]21 | i | i | i | i | 5.2* | i | i | i
O=C(Nc1ccc2ccccc2c1)C(=O)C1C(=O)Nc2ccccc21 (configuration not stated) | i | i | 6.9* | i | 8.1* | 12%* | i | i
N#C/C(=C/c1ccc(O)c(O)c1)C(=O)NCc1ccc(Cl)cc1 | i | i | 13* | i | 7.6* | i | i | i
O=C(Cn1cnc2ccccc2c1=O)NCCC(=O)Nc1ccc(F)cc1 | i | i | i | i | i | · | · | ·
CN1CCN(CC/C=C2/c3ccccc3Sc3ccc(S(=O)(=O)N(C)C)cc32)CC1 | i | i | i | i | i | · | · | ·
O=C(O)CCC(=O)N1CCN(c2ncccn2)CC1 | i | i | i | i | i | · | · | ·
Oc1nc(Nc2ccc(Cl)cc2Cl)sc1/C=C1\C=Nc2ccccc21 | i | i | i | i | 5.7* | 10%* | i | 20%*
Cc1c(CCC(=O)O)c(=O)oc2cc3occ(-c4ccc(Br)cc4)c3cc12 | i | i | i | i | i | · | · | ·
C/C(=N/NC(=O)CN1CCN(S(=O)(=O)c2ccc(Br)cc2)CC1)c1ccco1 | i | i | i | i | i | · | · | ·

Source: PubChem BioAssay
